Results published in ChEMBL document CHEMBL4689842, “EUbOPEN Chemogenomics Library wave 1” (2021).

System: U2OS
Assay: Multiplex assay against U2OS
Format: toxicity, cell-based
Conditions: human
Outline: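 Imaging took place on a CQ1 microscope at 37°C and 5% CO2 once compound had been added to live cells stained at seeding with Hoechst33342, BioTracker Green Microtubule Cytoskeleton Dye, MitoTracker Red and Annexin V Alexa Fluor 680. CellPathfinder machine-learning gating classed cells as Hoechst high-intensity objects or normal cells, classed normal cells as having healthy, pyknosed or fragmented nuclei, and classed pyknosed cells as mitotic or apoptotic. Tubulin, mitochondrial-mass and membrane-permeability phenotypes are per cents of the healthy-nucleus cells.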

[1] = 12 h, 1 µM, compound concentration 1 uM, replicate 1
[2] = 12 h, 1 µM, compound concentration 1 uM, replicate 2
[3] = 12 h, 10 µM, compound concentration 10 uM, replicate 1
[4] = 12 h, 10 µM, compound concentration 10 uM, replicate 2
[5] = 24 h, 1 µM, compound concentration 1 uM, replicate 1
[6] = 24 h, 1 µM, compound concentration 1 uM, replicate 2
[7] = 24 h, 10 µM, compound concentration 10 uM, replicate 1
[8] = 24 h, 10 µM, compound concentration 10 uM, replicate 2
[9] = 48 h, 1 µM, compound concentration 1 uM, replicate 1
[10] = 48 h, 1 µM, compound concentration 1 uM, replicate 2
[11] = 48 h, 10 µM, compound concentration 10 uM, replicate 1
[12] = 48 h, 10 µM, compound concentration 10 uM, replicate 2

## CCc1cccc(CC)c1NC(=O)c1nn(C)c2c1CCc1cnc(Nc3ccc(C(=O)NC4CCN(C)CC4)cc3OC(F)(F)F)nc1-2
[1]
  Population Apoptotic (%): 34%
  Population Fragmented Nuclei (%): 18%
  Population Healthy Nuclei (%): 60%
  Population Hoechst High Intensity Objects (%): 9%
  Population Membrane Permeable-Phenotype (%): 3%
  Population Mitochondria Different-Phenotype (%): 22%
  Population Mitotic Cells (%): 65%
  Population Normal (%): 90%
  Population Pyknosed Nuclei (%): 20%
  Population Tubulin-Different-Phenotype (%): 12%
  Total Cell Count: 191
[2]
  Population Apoptotic (%): 40%
  Population Fragmented Nuclei (%): 1%
  Population Healthy Nuclei (%): 83%
  Population Hoechst High Intensity Objects (%): 13%
  Population Membrane Permeable-Phenotype (%): 5%
  Population Mitochondria Different-Phenotype (%): 14%
  Population Mitotic Cells (%): 60%
  Population Normal (%): 86%
  Population Pyknosed Nuclei (%): 15%
  Population Tubulin-Different-Phenotype (%): 18%
  Total Cell Count: 51
[3]
  Population Apoptotic (%): 50%
  Population Fragmented Nuclei (%): 18%
  Population Healthy Nuclei (%): 54%
  Population Hoechst High Intensity Objects (%): 5%
  Population Membrane Permeable-Phenotype (%): 34%
  Population Mitochondria Different-Phenotype (%): 97%
  Population Mitotic Cells (%): 50%
  Population Normal (%): 94%
  Population Pyknosed Nuclei (%): 26%
  Population Tubulin-Different-Phenotype (%): 99%
  Total Cell Count: 156
[4]
  Population Apoptotic (%): 46%
  Population Fragmented Nuclei (%): 12%
  Population Healthy Nuclei (%): 70%
  Population Membrane Permeable-Phenotype (%): 15%
  Population Mitochondria Different-Phenotype (%): 98%
  Population Mitotic Cells (%): 53%
  Population Pyknosed Nuclei (%): 17%
  Population Tubulin-Different-Phenotype (%): 86%
  Total Cell Count: 75
[5]
  Population Apoptotic (%): 44%
  Population Fragmented Nuclei (%): 15%
  Population Healthy Nuclei (%): 64%
  Population Hoechst High Intensity Objects (%): 7%
  Population Membrane Permeable-Phenotype (%): 3%
  Population Mitochondria Different-Phenotype (%): 18%
  Population Mitotic Cells (%): 55%
  Population Normal (%): 92%
  Population Pyknosed Nuclei (%): 20%
  Population Tubulin-Different-Phenotype (%): 11%
  Total Cell Count: 190
[6]
  Population Apoptotic (%): 37%
  Population Fragmented Nuclei (%): 7%
  Population Healthy Nuclei (%): 81%
  Population Hoechst High Intensity Objects (%): 10%
  Population Membrane Permeable-Phenotype (%): 5%
  Population Mitochondria Different-Phenotype (%): 12%
  Population Mitotic Cells (%): 62%
  Population Normal (%): 89%
  Population Pyknosed Nuclei (%): 11%
  Population Tubulin-Different-Phenotype (%): 19%
  Total Cell Count: 53
[7]
  Population Apoptotic (%): 56%
  Population Fragmented Nuclei (%): 20%
  Population Healthy Nuclei (%): 48%
  Population Hoechst High Intensity Objects (%): 5%
  Population Membrane Permeable-Phenotype (%): 40%
  Population Mitochondria Different-Phenotype (%): 100%
  Population Mitotic Cells (%): 43%
  Population Normal (%): 94%
  Population Pyknosed Nuclei (%): 30%
  Population Tubulin-Different-Phenotype (%): 97%
  Total Cell Count: 156
[8]
  Population Apoptotic (%): 50%
  Population Fragmented Nuclei (%): 15%
  Population Healthy Nuclei (%): 63%
  Population Hoechst High Intensity Objects (%): 2%
  Population Membrane Permeable-Phenotype (%): 26%
  Population Mitochondria Different-Phenotype (%): 91%
  Population Mitotic Cells (%): 50%
  Population Normal (%): 97%
  Population Pyknosed Nuclei (%): 20%
  Population Tubulin-Different-Phenotype (%): 73%
  Total Cell Count: 77
[9]
  Population Apoptotic (%): 46%
  Population Fragmented Nuclei (%): 19%
  Population Healthy Nuclei (%): 54%
  Population Hoechst High Intensity Objects (%): 9%
  Population Membrane Permeable-Phenotype (%): 5%
  Population Mitochondria Different-Phenotype (%): 18%
  Population Mitotic Cells (%): 53%
  Population Normal (%): 90%
  Population Pyknosed Nuclei (%): 25%
  Population Tubulin-Different-Phenotype (%): 17%
  Total Cell Count: 179
[10]
  Population Apoptotic (%): 9%
  Population Fragmented Nuclei (%): 16%
  Population Healthy Nuclei (%): 72%
  Population Hoechst High Intensity Objects (%): 4%
  Population Membrane Permeable-Phenotype (%): 7%
  Population Mitochondria Different-Phenotype (%): 19%
  Population Mitotic Cells (%): 90%
  Population Normal (%): 95%
  Population Pyknosed Nuclei (%): 11%
  Population Tubulin-Different-Phenotype (%): 23%
  Total Cell Count: 49
[11]
  Population Apoptotic (%): 57%
  Population Fragmented Nuclei (%): 27%
  Population Healthy Nuclei (%): 34%
  Population Hoechst High Intensity Objects (%): 5%
  Population Membrane Permeable-Phenotype (%): 57%
  Population Mitochondria Different-Phenotype (%): 95%
  Population Mitotic Cells (%): 42%
  Population Normal (%): 94%
  Population Pyknosed Nuclei (%): 38%
  Population Tubulin-Different-Phenotype (%): 98%
  Total Cell Count: 188
[12]
  Population Apoptotic (%): 44%
  Population Fragmented Nuclei (%): 11%
  Population Healthy Nuclei (%): 51%
  Population Membrane Permeable-Phenotype (%): 35%
  Population Mitochondria Different-Phenotype (%): 86%
  Population Mitotic Cells (%): 55%
  Population Pyknosed Nuclei (%): 37%
  Population Tubulin-Different-Phenotype (%): 64%
  Total Cell Count: 97

## CCc1cccc(CC)c1NC(=O)c1nn(C)c2c1CCc1cnc(Nc3ccc(N4CCN(C)CC4)cc3OC)nc1-2
[1]
  Population Apoptotic (%): 70%
  Population Fragmented Nuclei (%): 38%
  Population Healthy Nuclei (%): 7%
  Population Hoechst High Intensity Objects (%): 8%
  Population Membrane Permeable-Phenotype (%): 100%
  Population Mitochondria Different-Phenotype (%): 75%
  Population Mitotic Cells (%): 29%
  Population Normal (%): 91%
  Population Pyknosed Nuclei (%): 53%
  Population Tubulin-Different-Phenotype (%): 100%
  Total Cell Count: 159
[2]
  Population Apoptotic (%): 68%
  Population Fragmented Nuclei (%): 18%
  Population Healthy Nuclei (%): 12%
  Population Hoechst High Intensity Objects (%): 14%
  Population Membrane Permeable-Phenotype (%): 77%
  Population Mitochondria Different-Phenotype (%): 100%
  Population Mitotic Cells (%): 31%
  Population Normal (%): 85%
  Population Pyknosed Nuclei (%): 68%
  Total Cell Count: 87
[3]
  Population Apoptotic (%): 26%
  Population Fragmented Nuclei (%): 5%
  Population Healthy Nuclei (%): 80%
  Population Hoechst High Intensity Objects (%): 2%
  Population Membrane Permeable-Phenotype (%): 35%
  Population Mitochondria Different-Phenotype (%): 54%
  Population Mitotic Cells (%): 73%
  Population Normal (%): 97%
  Population Pyknosed Nuclei (%): 14%
  Population Tubulin-Different-Phenotype (%): 95%
  Total Cell Count: 143
[4]
  Population Apoptotic (%): 50%
  Population Fragmented Nuclei (%): 8%
  Population Healthy Nuclei (%): 83%
  Population Hoechst High Intensity Objects (%): 18%
  Population Membrane Permeable-Phenotype (%): 22%
  Population Mitochondria Different-Phenotype (%): 69%
  Population Mitotic Cells (%): 50%
  Population Normal (%): 81%
  Population Pyknosed Nuclei (%): 8%
  Population Tubulin-Different-Phenotype (%): 93%
  Total Cell Count: 127
[5]
  Population Apoptotic (%): 94%
  Population Fragmented Nuclei (%): 30%
  Population Healthy Nuclei (%): 9%
  Population Hoechst High Intensity Objects (%): 20%
  Population Membrane Permeable-Phenotype (%): 100%
  Population Mitochondria Different-Phenotype (%): 100%
  Population Mitotic Cells (%): 5%
  Population Normal (%): 80%
  Population Pyknosed Nuclei (%): 59%
  Population Tubulin-Different-Phenotype (%): 100%
  Total Cell Count: 169
[6]
  Population Apoptotic (%): 92%
  Population Fragmented Nuclei (%): 18%
  Population Healthy Nuclei (%): 17%
  Population Mitotic Cells (%): 7%
  Population Pyknosed Nuclei (%): 64%
  Total Cell Count: 84
[7]
  Population Apoptotic (%): 53%
  Population Fragmented Nuclei (%): 10%
  Population Healthy Nuclei (%): 71%
  Population Hoechst High Intensity Objects (%): 1%
  Population Membrane Permeable-Phenotype (%): 22%
  Population Mitochondria Different-Phenotype (%): 73%
  Population Mitotic Cells (%): 46%
  Population Normal (%): 98%
  Population Pyknosed Nuclei (%): 18%
  Population Tubulin-Different-Phenotype (%): 92%
  Total Cell Count: 196
[8]
  Population Apoptotic (%): 41%
  Population Fragmented Nuclei (%): 14%
  Population Healthy Nuclei (%): 69%
  Population Hoechst High Intensity Objects (%): 10%
  Population Membrane Permeable-Phenotype (%): 21%
  Population Mitochondria Different-Phenotype (%): 75%
  Population Mitotic Cells (%): 58%
  Population Normal (%): 89%
  Population Pyknosed Nuclei (%): 16%
  Population Tubulin-Different-Phenotype (%): 94%
  Total Cell Count: 163
